# Only some compounds are listed: those with a hit (about 2.9% of all), similar ones and a draw of the others.
# DDE Tn7 FP inh – DD(E)-Tn7 binding inhibition, primary FP screen | hit rate 0.13% among 370,000 | inhibition, % at 8.3 µM | P02675 | FP displacement of FITC-Tn7 peptide from fibrin DD(E); 0% = median of compound wells per plate;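 active = inhibition above the mean of compounds falling within the control limits plus 3 SD of them, cut at about 14% in these data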;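 note: 0% = plate median of compound wells and 100% = 10 µM Aha-Tn7 peptide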
# Target sequence (P02675 whole entry, looked up): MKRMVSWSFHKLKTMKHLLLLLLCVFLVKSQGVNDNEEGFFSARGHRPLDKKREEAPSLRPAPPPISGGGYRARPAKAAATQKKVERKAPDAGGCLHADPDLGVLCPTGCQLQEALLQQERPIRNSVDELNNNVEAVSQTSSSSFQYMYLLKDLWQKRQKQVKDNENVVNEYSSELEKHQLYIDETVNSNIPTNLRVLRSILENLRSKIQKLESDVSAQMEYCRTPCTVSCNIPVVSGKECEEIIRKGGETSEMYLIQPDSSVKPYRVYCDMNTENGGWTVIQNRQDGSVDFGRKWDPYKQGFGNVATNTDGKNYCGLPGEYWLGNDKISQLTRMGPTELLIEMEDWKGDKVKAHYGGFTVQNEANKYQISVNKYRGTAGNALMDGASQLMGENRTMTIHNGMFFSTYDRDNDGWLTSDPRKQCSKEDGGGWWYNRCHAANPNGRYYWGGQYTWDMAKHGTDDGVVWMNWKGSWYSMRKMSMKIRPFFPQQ
#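 Assay system: human fibrin DD(E) protein / Input: 2 µM fibrin DD(E) / Benchmarks: high control of 10 µM Aha-Tn7 peptide / Measured by: fluorescence polarization of the labelled Tn7 tracer / Medium: Tris buffer with calcium and detergent, pH 7.8 / Timing: 10 min compound pre-incubation, 3 h probe incubation at room temperature / Repeats: one replicate per compound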
# CRFBP-R2 agonist – agonists of human CRF-binding protein/CRF-R2 receptor complex. HEK293 CRF-R2/CRF-BP, calcium dye fluorescence (FLIPR); percent of saturating CRF peptide response. AID 588473. activation, % at 13.2 µM. hit rate 0.46% among 350,000;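 active = activation of at least 50%, plus an integration ratio under a set limit after plate pattern correction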;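 note: plate controls were neutral control wells without compound for no effect and CRF at EC100 for full effect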
# Tn6 DDE FP – disrupts Tn6 cyclic peptide binding to fibrin D-Dimer-E complex; P02675; Fibrin DD(E) TRITC-Tn6 fluorescence polarization displacement; inhibition, % at 8.3 µM; hit rate 0.21% among 370,000; AID 720509;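 active = inhibition above a per-campaign cutoff: mean of compounds within control limits plus 3 SD, cut at about 15% in these data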;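 note: 0% = median of all compound wells on the plate and 100% = blocking peptide control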
# proKLK7 act – activates the human kallikrein-7 zymogen; purified proKLK7, EDANS-DABCYL substrate fluorescence; 100% is mature enzyme control, 0% vehicle; activation, % at 7 µM; hit rate 0.9% among 370,000; AID 652039;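 active = activation above the mean of all tested compounds plus 3 SD, computed per campaign excluding outliers beyond control limits, cut at about 13% in these data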
# CendR NRP1 mod – NRP-1/CendR interaction modulation | O14786 | FAM-RPARPAR peptide binding to NRP-1, fluorescence polarization | inhibition, % at 25 µM | hit rate 0.85% among 360,000 | AID 602438;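 active = inhibition or corrected inhibition above about 18%, plus a signal ratio from 0.5 to 1.5, limit read from the data, passing the limit was not always enough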
# CRFR2-BP antag – CRF-BP/CRF-R2 complex antagonism | HEK293 CRF-R2/CRF-BP, CRF-induced calcium fluorescence | inhibition, % at 11.8 µM | hit rate 0.59% among 350,000 | AID 588475;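 active = inhibition of the ligand-induced calcium signal above about 50% at the single tested concentration, limit read from the data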
# An asterisk follows results filed as active; . = no result given; ! = a repeat was not active.
SMILES,DDE Tn7 FP inh,CRFBP-R2 agonist,Tn6 DDE FP,proKLK7 act,CendR NRP1 mod,CRFR2-BP antag
COC(=O)C1=CN(CC2CCCO2)C=C(C(=O)OC)C1c1ccccc1C(F)(F)F (stereo not drawn),1.9,-0.8,1.7,-17.6,-59.6,-32.3
O=C1NC(c2ccc3c(c2)OCO3)c2c(-c3ccccc3)n[nH]c21 (stereo not drawn),-5.7,.,-6.5,-0.4,.,.
Oc1cc2ccccc2cc1-c1n[nH]c(=S)o1,-3.0,-1.6,2.9,-28.5,-1.8,61.0*
CC(C)C(NS(=O)(=O)c1cccc(C(F)(F)F)c1)C(=O)O (stereo not drawn),-0.3,0.9,-1.4,0.0,18.5,-2.6
O=C(NCCc1ccccc1)OCc1cn(Cc2ccccc2F)nn1,-8.3,.,-2.0,0.1,.,.
COc1ccc(C(C(=O)NC(C)(C)C)N(C(=O)CCC(=O)Nc2cc(C)on2)c2c(C)cccc2C)cc1 (stereo not drawn),-6.3,2.8,12.6,0.0,31.0*,-15.1
COC(=O)C1=C(C)N(Cc2ccc(C(F)(F)F)cc2)C(=NCc2ccccc2C(F)(F)F)NC1c1ccccc1C(F)(F)F (stereo not drawn),3.0,.,-5.6,0.7,.,.
CCOC(=O)/C=c1\s/c(=C\c2ccc(-c3ccccc3)cc2)c(=O)n1CC(=O)NCc1ccc2c(c1)OCO2,3.7,18.0,-5.7,-1.3,-24.8,8.2
COc1cccc(-n2nnc3c(=O)n(CC(=O)OCc4ccccc4)cnc32)c1,2.1,0.0,2.7,0.1,26.0*,-5.1
Cc1cccc2cc(/C=N/NC(=O)c3ccccc3O)c(Cl)nc12,2.5,55.1*,1.2,-0.6,-0.9,9.0
COc1ccc(-c2cc(C(F)(F)F)nc(SCCC(=O)N3CCN(C)CC3)n2)cc1,-1.3,0.4,-0.2,-0.3,11.0,-4.3
CS(=O)(=O)NN1C(=O)c2ccccc2NC1c1cc2ccccc2nc1Cl (stereo not drawn),0.6,-1.6,-7.6,0.3,4.6,11.8
COc1cccc(NC(=O)COC(=O)CCS(=O)(=O)c2ccc(C)cc2)c1,7.9,1.0,5.2,-0.2,-5.2,-0.7
CC(=O)NC(Cc1ccc(C)cc1)C(=O)NC1CCN(c2ncccc2[N+](=O)[O-])CC1 (stereo not drawn),3.1,-3.1,10.8,0.4,18.2,60.0*
O=C(CSc1cccc2cccnc12)N/N=C/c1ccc(F)cc1,-0.8,-0.1,2.9,-3.8,36.5*,-5.0
COc1cccc(CN(C)C(=O)[C@H]2O[C@@H](n3cnc4c(=O)[nH]c(N)nc43)[C@H](O)[C@@H]2O)c1,8.0,.,-0.1,-0.2,.,.
N#CC1(c2ccccc2)CCCN1C(=O)c1ccccc1Cl (stereo not drawn),3.0,-0.7,4.5,0.1,26.3*,2.5
CC(=O)N1CCOc2ccc(S(=O)(=O)N3CCC(C(=O)NCc4ccc(Cl)cc4)CC3)cc21,-5.9,-0.5,-4.6,0.5,11.5,3.1
Cc1ccc(-n2c(SCC(=O)c3ccc(F)cc3)nnc2-c2cccnc2)cc1,0.2,.,-2.3,-0.2,.,.
O=C(Nc1nc(Cc2ccccc2)c(-c2ccccc2)n1Cc1ccccc1)c1ccccc1,7.3,.,3.5,-7.2,.,.
O=C([C@@H]1C[C@H]1c1ccccc1)N1CC[C@H]2[C@H](CCCN2Cc2cc(F)cc(F)c2)C1,-5.4,.,-1.3,-0.2,.,.
O=C(N[C@H]1C[C@@H]2O[C@H](CO)CC[C@@H]2O[C@@H]1CCc1ccc(-c2cccnc2)cc1)c1cccc(F)c1,5.5,.,-6.0,0.1,.,.
O=C(COC(=O)C12CC3CC(CC(C3)C1)C2)Nc1nc2c(F)c(F)c(F)cc2s1,1.2,1.6,-7.1,0.0,30.9*,-15.3
CC1(C)Cc2c(C#N)c(NCC3CCCO3)nc(-c3ccco3)c2CO1 (stereo not drawn),-0.3,0.9,-0.5,4.8,-24.1,103.6*
CC[C@@H](CCC(=O)N(c1ccccc1)c1ccccc1)c1ccc(C)cc1,7.4,.,4.8,0.0,.,.
SMILES,DDE Tn7 FP inh,CRFBP-R2 agonist,Tn6 DDE FP,proKLK7 act,CendR NRP1 mod,CRFR2-BP antag
OCC1OC(n2ccc3c(NO)ncnc32)C(O)C1O (stereo not drawn),-5.8,2.7,-2.2,0.3,-7.5,-2.4
Cc1onc(-c2ccc(Cl)cc2Cl)c1-c1csc(COc2ccccc2)n1,0.0,20.6,-9.6,0.9,27.4*,-2.2
CC1=CC(C)(C)NC(=S)N1c1cc(C)cc(C)c1,0.2,-5.7,3.7,-0.6,6.9,-0.4
O=c1ccc2cc(S(=O)(=O)NCc3ccccc3)ccc2[nH]1,11.2,0.0,2.4,-0.7,5.4,98.9*
Cc1ccc(S(=O)(=O)Nc2ccc3cc([N+](=O)[O-])ccc3c2[N+](=O)[O-])cc1,4.2,5.8,6.4,0.3,-84.1,80.9*
O=C(NC(=S)N1CCCCCC1)c1ccccc1,2.8,1.0,1.4,-1.1,16.0,-3.2
NS(=O)(=O)c1ccc(NC(=O)CSc2nnc(COc3ccccc3Cl)n2C2CC2)cc1,0.9,-2.2,-10.8,-0.4,1.5,62.7*
NC(=O)c1ccc2c(=O)n3c(-c4cc(Cl)c(N)c(Cl)c4)csc3nc2c1,-1.4,0.8,-2.0,-0.2,-10.8,0.5
Cc1ccc(-c2cc(-c3nnc(SCC(=O)Nc4ccccc4-c4ccccc4)n3N)[nH]n2)cc1,-11.5,.,-2.5,0.4,.,.
COc1ccc(-c2noc(C3CCCN(C(=O)Nc4cc(C)cc(C)c4)C3)n2)cc1 (stereo not drawn),-4.5,.,-0.9,0.6,.,.
O=[N+]([O-])c1ccc(-c2ccc(/C=N/Nc3nc(NCc4ccccc4)nc(N4CCOCC4)n3)o2)cc1,-6.3,56.5*,-7.2,0.0,-129.7,-88.7
O=C(CCn1c(=O)c2cccn2c2cccnc21)NCc1cccc(Cl)c1,3.7,-1.2,-0.3,0.1,27.0*,14.7
O=C(Cn1ccc(NC(=O)OCc2ccccc2)nc1=O)NCCCn1ccnc1,-7.9,-1.0,-4.6,-0.4,32.9*,9.1
O=C(c1ccc(COc2ccccc2Cl)o1)N1CCN(Cc2ccc3c(c2)OCO3)CC1,-6.7,1.3,-6.6,0.4,10.4,59.5*!
COc1ccc(CN2CCN(C(=O)c3ccc(S(=O)(=O)NCc4ccco4)cc3)CC2)cc1F,-8.9,-0.5,0.7,0.0,29.7*,19.9
CC(C)CSC1=NSC2=NC(=O)/C(=C\c3coc4ccccc4c3=O)C(=N)N12,-0.7,313.6*,-2.3,-2.6,134.2,-332.8
O=C(Nc1ncc(Cc2ccc(Cl)cc2Cl)s1)c1ccc([N+](=O)[O-])cc1,-7.7,74.0*,4.7,-0.3,5.2,-172.1
COc1cccc(N(C)C(=O)[C@@H](C)[C@@H](O)c2ccc(Cl)cc2)c1,-0.3,.,11.4,-0.5,.,.
COCCn1c(-c2ccc3ccccc3c2)nc2c1c(=O)[nH]c(=O)n2CC(C)C,-1.9,-0.1,3.0,-2.2,-1.4,-22.1
O=[N+]([O-])c1cc(S(=O)(=O)N2CCOCC2)ccc1OCc1cccc(Cl)c1,-5.9,2.9,-6.4,-0.1,5.4,-8.2
CC1CCN(C(=O)COC(=O)c2ccccc2NC(=O)c2ccco2)CC1,2.3,-2.1,3.2,0.2,2.9,-6.9
O=C1c2ccccc2C(=O)c2c(/C=C/N3CCCCC3)ccnc21,-2.9,0.9,7.8,-0.5,79.8*,-7.8
COc1ccc(NC(=O)C2CCN(C(=O)Nc3ccccc3)CC2)cc1S(=O)(=O)N(C)C,-4.1,0.6,0.0,0.5,23.3*,-2.2

# High-throughput results: PubChem BioAssay, several laboratories
